Measurements reported in ChEMBL document CHEMBL3044677, “Metabolism and metabolites of dithiocarbamates in the plant pathogenic fungus Leptosphaeria maculans” (J Agric Food Chem, 2012).
Calls of active or inactive are those of the source. The calls are words filed in the database; no cut-off is given here.

Key:
[1] = system: Plenodomus lingam; test: Antifungal activity against Leptosphaeria maculans isolate BJ-125/UAMH-9410 assessed as mycelial growth inhibition at 0.1 mM incubated under constant light for 5 days by mycelial radial growth bioassay; type: functional; details: for inhibition of growth at 100 µM: isolate BJ-125/UAMH-9410, 120 h, read-out: GI
In short: (§1)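 Mycelial radial growth assay. L. maculans (BJ125 or UAMH-9410) was grown on V8 agar. A 4 mm plug cut from 7-day-old V8 plates was placed upside down at the centre of PDA wells (33 mm) containing compound dissolved in CH3CN. Controls held 1% CH3CN in PDA. Plates were incubated under constant light for 5 days. Mycelial diameter was measured, and % inhibition = 100 − [(amended/control diameter) × 100]. Triplicate, at least twice; mean ± SD.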

[2] = system: Plenodomus lingam; test: Antifungal activity against Leptosphaeria maculans isolate BJ-125/UAMH-9410 assessed as mycelial growth inhibition at 0.2 mM incubated under constant light for 5 days by mycelial radial growth bioassay; type: functional; details: isolate BJ-125/UAMH-9410, 120 h, read-out: GI; in short: as §1
[3] = system: Plenodomus lingam; test: Antifungal activity against Leptosphaeria maculans isolate BJ-125/UAMH-9410 assessed as mycelial growth inhibition at 0.5 mM incubated under constant light for 5 days by mycelial radial growth bioassay; type: functional; details: isolate BJ-125/UAMH-9410, 120 h, read-out: GI; in short: as §1
[4] = Drug metabolism in Leptosphaeria maculans isolate BJ-125 assessed as drug recovery at 0.10 mM after 24 hr by HPLC analysis; type: ADME, organism-based; details: plenodomus lingam, Leptosphaeria maculans isolate BJ-125 (fungus); read-out: Drug recovery
In short: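 Minimal medium (50 mL) was inoculated with isolate BJ-125 spores (106/mL) and shaken at 120 rpm, 23 °C, under constant light. After 2 days, compound in CH3CN was added (final 0.10 mM), also to noninoculated medium as a stability control. Broth samples taken up to 72 h were extracted with EtOAc and quantified by HPLC-DAD against calibration curves; basified broth was extracted with CHCl3/MeOH for amines. At least three independent experiments ± SD.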

SMILES | growth inhibition (GI) [1] | inhibition of growth at 200 µM [2] [%] | inhibition of growth at 500 µM [3] [%] | inhibition of growth at 100 µM [1] [%] | remaining at 24 h, 100 µM [4] [%]
COn1c(CN)cc2ccccc21 | inactive | 8 | 19 |  | 
COn1c(CNC(C)=O)cc2ccccc21 |  | 11 | 15 | 4 | 
CC(=O)NCc1ccc(-c2ccccc2)cc1 |  | 17 | 30 | 9 | 
NCCCc1c[nH]c2ccccc12 | inactive | 14 | 27 |  | 
CC(=O)NCCCc1c[nH]c2ccccc12 |  | 13 | 24 | 10 | 
OCCCc1c[nH]c2ccccc12 |  | 14 | 18 | 7 | 
CSC(=S)NCc1ccc(-c2ccccc2)cc1 |  | 32 | 46 | 14 | < 5
CSC(=S)OCCCc1c[nH]c2ccccc12 |  | 18 | 31 | 5 | 
CC(=O)NCc1cc2ccccc2[nH]1 |  | 18 | 33 | 7 | 
CS/C(S)=N/CCCc1c[nH]c2ccccc12 |  | 46 | 67 | 21 | 37
COn1c(CNC(=S)SC)cc2ccccc21 [1-METHOXYISOBRASSININ] |  | 15 | 34 | 7 | 47
NCc1cc2ccccc2[nH]1 [2-INDOLYLMETHANAMINE] | inactive | 19 | 33 |  | 
c1ccc2[nH]cnc2c1 [BENZIMIDAZOLE] |  | 20 | 35 | 11 | 
CSC(=S)NCc1c[nH]c2ccccc12 [BRASSININ] |  | 21 | 55 | 10 | < 5
CSC(=S)NCc1cc2ccccc2[nH]1 [ISOBRASSININ] |  | 22 | 43 | 13 | < 5
CSC(=S)NCCc1c[nH]c2ccccc12 [METHYL TRYPTAMINEDITHIOCARBAMATE] |  | 71 | 100 | 43 | 55
CSC(=S)OCCc1c[nH]c2ccccc12 [METHYL TRYPTOPHOLDITHIOCARBAMATE] |  | 15 | 32 | 7 | 15
CC(=O)NCCc1c[nH]c2ccccc12 [NB-ACETYLTRYPTAMINE] | inactive | 7 | 15 |  | 
NCCc1c[nH]c2ccccc12 [TRYPTAMINE] |  | 15 | 28 | 12 | 
OCCc1c[nH]c2ccccc12 [TRYPTOPHOL] | inactive | 16 | 29 |  | 
